Source: PubChem BioAssay
Rows were chosen to be rich in hits. Some 6.1% of all compounds tested hit in one or more screens of this group.
Measles CPE: compounds protecting cells from measles virus cytopathic effect, primary screen, measles RdRp inhibitor project, single point, MLSMR library, absorbance. Measles virus-infected cells, CPE protection. protection (pct of control), % at 4 µM. actives 1.5% (n = 140,000); in the data active means protection mostly above about 24%, no sharp cut-off; inactive means mostly below about 26%
RAM network inh: inhibitors of the yeast RAM network, primary screen, dse1pr::URA3 reporter, 5-FOA selection; S. cerevisiae dse1pr::URA3 reporter, 5-FOA growth OD615, 2 d; analog-sensitive cbk1-as2 kinase mutant strain; inhibition, % at 50 µM; actives 1.8% (n = 190,000);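 active means inhibition above a set limit, 3 SD over mean compound inhibition, cut at about 8.4% in these data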;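 further: 0% = DMSO-only wells with no growth and 100% = 10 µM 1-NA-PP1 full growth; inhibition rescues growth on 5-FOA so higher OD means more RAM inhibition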
WT yeast gro inh: growth inhibition of WT strain, primary screen, mitochondrial fusion inhibitor project, WT and mutant strains, chemical genetic; actives 2.1% (n = 190,000); inhibition, % at 10 µM; mitochondrial fusion phenotypic screen; AID 1362, 2008; in the data active means inhibition above about 58%; tested in S. cerevisiae
hDAT+cocaine: changed hDAT dopamine uptake under cocaine IC80, either direction, primary screen, cocaine antagonist project, cell-based, LLC-PK1 hDAT, [14C]-dopamine uptake, MLSMR; B-score at 10 µM; Sodium-dependent dopamine transporter (Homo sapiens), Q01959; actives 1.3% (n = 110,000); LLC-PK1 hDAT cells, [14C]-dopamine uptake with cocaine IC80; actives deviate in either direction;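 active means Z score or B-score, a plate-position-corrected score, falls beyond the plate's 99.7% confidence bounds, in either direction; inactive means both scores lie inside the 99.7% bounds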;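 further: scored against the spread of the other compound wells on the same plate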
Target sequence (Q01959 whole entry, looked up): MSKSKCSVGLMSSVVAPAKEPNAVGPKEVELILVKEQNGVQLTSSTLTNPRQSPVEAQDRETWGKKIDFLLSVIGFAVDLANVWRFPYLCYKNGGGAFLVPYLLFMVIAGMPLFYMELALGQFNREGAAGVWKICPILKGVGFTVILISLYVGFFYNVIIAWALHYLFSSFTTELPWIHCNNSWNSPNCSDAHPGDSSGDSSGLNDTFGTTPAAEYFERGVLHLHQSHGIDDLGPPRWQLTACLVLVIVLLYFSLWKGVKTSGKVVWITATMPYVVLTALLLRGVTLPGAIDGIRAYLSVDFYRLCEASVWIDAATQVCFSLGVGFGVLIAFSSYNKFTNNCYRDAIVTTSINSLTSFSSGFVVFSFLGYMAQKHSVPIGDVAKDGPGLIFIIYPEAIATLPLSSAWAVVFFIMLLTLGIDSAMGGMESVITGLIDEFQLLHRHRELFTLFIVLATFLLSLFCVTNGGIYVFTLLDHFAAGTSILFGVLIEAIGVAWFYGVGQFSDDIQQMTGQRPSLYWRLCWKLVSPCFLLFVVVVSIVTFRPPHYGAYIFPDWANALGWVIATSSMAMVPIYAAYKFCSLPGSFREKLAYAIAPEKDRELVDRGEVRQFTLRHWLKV
Yeast lifespan up: compounds extending yeast replicative lifespan, primary screen, S. cerevisiae, OD615 | S. cerevisiae growth with nicotinamide; deaD strain in restrictive glucose medium | inhibition of the nicotinamide effect, % at 10 µM | actives 0.68% (n = 130,000) | AID 775, 2007;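 active means inhibition above a set limit, placed 3 SD over the median of all compounds, cut at about 26% in these data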;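 further: 0% = nicotinamide-treated wells and 100% = cells grown without nicotinamide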
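Assay system: DeaD-strain S. cerevisiae. Medium: CSMM-D glucose medium, restrictive. Reagent: nicotinamide, 1.5 mM, co-present with compound. Compound: 10 µM single point, 0.25% DMSO. Schedule: culture preincubation 4 h, compound exposure 48 h, both 30 °C. Detection: absorbance at 615 nm.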
Yeast growth inh: growth inhibitors of yeast BB579 in restrictive medium, primary screen, yeast lifespan-shortening project, S. cerevisiae; OD615, 48 h; inhibition, % at 10 µM; actives 0.51% (n = 140,000); AID 804, 2007;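 active means inhibition above a set limit, 3 SD over the mean compound inhibition, cut at about 44% in these data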
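controls = amphotericin B 10 µg/mL, positive | assay system = DeaD yeast strain BB579 | schedule = 48 h compound exposure at 30 °C after 4 h preincubation | detection = OD615 turbidity measurement | medium = restrictive CSMM-D medium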
Active calls of the source: *; nt = not tested or not shown.

SMILES	Measles CPE	RAM network inh	WT yeast gro inh	hDAT+cocaine	Yeast lifespan up	Yeast growth inh
Cc1ccsc1-c1n[nH]c(=S)n1CC(C)C	15.3	0.5	8.1	nt	0.5	-36.3
O=C(Nc1ncc2c(n1)CC(c1ccco1)CC2=O)c1ccccc1 (stereo not given)	4.8	0.4	70.1*	-0.588	0.0	-18.7
CCOc1ccccc1C(=O)N(C)Cc1cc2ccccc2[nH]c1=O	3.2	1.6	40.2	-0.042	-29.9	-3.4
COc1cccc(C(=O)/C=C/c2ccc(SC)cc2)c1	7.0	9.2*	-18.2	-1.16	-24.0	-31.2
S=c1[nH]c2ccccc2o1	nt	1.6	18.1	nt	nt	nt
Cn1cc(CC(=O)N2CCN(c3ccc(Cl)cc3)CC2)c2ccccc21	28.4	4.2	44.6	0.573	-4.2	-49.5
Cc1cc(Cl)ccc1Oc1ncc(-c2ccc(Cl)cc2)cn1	4.5	10.9*	32.0	-0.206	-1.8	-40.8
O=C(/C=C/c1ccco1)Nc1ccc(-c2nc3ccccc3[nH]2)cc1	2.9	2.2	-17.1	nt	-3.9	-7.7
O=C(CSc1nc2c(cnn2-c2ccc(F)cc2)c(=O)[nH]1)N1CCOCC1	7.7	1.5	3.5	-7.85*	-4.4	-22.4
COc1cc(OC)c(-c2c3cc(O)c(=O)cc-3oc3cc(O)c(O)cc23)cc1OC	nt	10.3*	59.4*	nt	8.5	3.8
Cc1cc2cc(C(c3nnnn3Cc3ccco3)N3CCc4ccccc43)c(=O)[nH]c2cc1C (stereo not given)	11.7	0.0	14.3	-1	29.8	-94.7
Cc1ccc(C(=O)c2c(C)oc3c2C(=O)C(=O)c2ccccc2-3)cc1	2.9	-0.4	57.2	-0.0649	-11.5	70.0*
Cn1c(=O)c2[nH]c(CCCC(=O)O)nc2n(Cc2ccccc2)c1=S	nt	nt	nt	0.714	nt	nt
Cc1c(Cl)cn2c(=O)cc(CN3CCN(c4ccc(F)cc4)CC3)nc2c1Cl	nt	0.4	13.6	nt	nt	nt
CC(=O)Cc1nsc(NC(=O)c2ccc(-c3cc(Cl)ccc3Cl)o2)n1	nt	5.1	71.3*	nt	nt	nt
Cn1nc(C(F)(F)F)c(/C=N/OC(=O)c2ccccc2)c1Cl	6.4	2.8	4.8	-0.602	-5.3	-3.3
Nc1nc(Nc2ccc(Cl)cc2)n[nH]1	38.5*	0.9	6.7	-0.696	-14.6	-13.0
CCCN(CCC)C(=O)CSc1nc2ccccc2c(=O)n1CC1COc2ccccc2O1 (stereo not given)	4.6	9.0*	-1.1	-0.266	-16.1	-37.8
O=C1C(Cl)=C(NCC2CCCO2)C(=O)N1c1cccc(Cl)c1Cl (stereo not given)	6.7	-0.7	-5.0	0.00759	-18.6	-30.3
Cc1ccc(C)c(S(=O)(=O)N2C(=S)NC(=O)C2CC(C)C)c1 (stereo not given)	40.5*	5.5	1.1	-0.548	30.8	-25.6
Cc1cc(NCCCn2ccnc2)n2ncc(-c3ccc(Cl)cc3)c2n1	21.6	-0.1	63.9*	4.08*	-26.8	-9.9
Cc1cccc(NC(=O)CN2C(=O)S/C(=C\c3ccc(O)c([N+](=O)[O-])c3)C2=O)c1	nt	2.6	33.1	nt	nt	nt
CCC(C)NC(=O)[C@H](CSCc1ccccc1)N1Cc2ccccc2C1=O (stereo not given in full)	4.7	1.2	-6.8	nt	7.5	-45.5
O=C(Cn1nc([N+](=O)[O-])nc1Br)NC(c1ccccc1)c1ccccc1	10.7	6.5	3.8	nt	11.4	-40.0
Nc1nc(CSc2nnnn2-c2ccccc2)nc(N2CCCc3ccccc32)n1	15.7	2.3	59.9*	-1.16	-8.2	-32.9
CN1COc2ccc3ccccc3c2C1	nt	-0.4	20.2	nt	nt	nt
C=CCNC(=O)/C(=C\c1ccc(OC)cc1)NC(=O)c1ccc([N+](=O)[O-])cc1	nt	3.5	-11.4	nt	nt	nt
CC(C)C(=O)Nc1ccc2c(c1)C(=O)NC2=O	nt	1.1	-2.8	nt	nt	nt
